Assay results reported in ChEMBL document CHEMBL4145619, “Computer-Assisted Discovery of Retinoid X Receptor Modulating Natural Products and Isofunctional Mimetics” (J Med Chem, 2018).
Calls of active or inactive are those of the source. The rule behind the calls is not given here.

Legend:
Format in all cases: cell-based
[1] = molecular target: T1, Peroxisome proliferator-activated receptor alpha (Homo sapiens) (UniProt Q07869); assay: Transactivation of human Gal4-fused PPARalpha LBD expressed in HEK293T cells at 30 uM after 12 to 14 hrs by dual-glo luciferase assay
T1 sequence (whole entry): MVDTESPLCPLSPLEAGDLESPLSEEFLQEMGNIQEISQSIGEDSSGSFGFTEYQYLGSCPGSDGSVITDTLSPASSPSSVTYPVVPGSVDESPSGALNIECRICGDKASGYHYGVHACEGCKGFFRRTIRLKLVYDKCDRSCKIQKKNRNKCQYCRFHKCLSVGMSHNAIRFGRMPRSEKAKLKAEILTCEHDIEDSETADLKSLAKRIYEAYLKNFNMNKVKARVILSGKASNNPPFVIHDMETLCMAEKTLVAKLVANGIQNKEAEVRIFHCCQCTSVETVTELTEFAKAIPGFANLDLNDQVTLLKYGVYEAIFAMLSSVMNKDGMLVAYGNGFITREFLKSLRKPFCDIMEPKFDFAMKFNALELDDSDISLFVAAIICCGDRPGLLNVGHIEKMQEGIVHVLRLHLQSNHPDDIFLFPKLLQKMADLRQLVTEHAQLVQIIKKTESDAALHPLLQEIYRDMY
Method in brief: (§1)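 Single-concentration selectivity profiling in Gal4-hybrid reporter gene assays in HEK293T cells. Each nuclear receptor construct (RAR, PPAR, LXR, FXR, CAR, VDR, PXR, RXR) was tested at 30 μM.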

[2] = molecular target: Retinoid X receptor (Homo sapiens) (UniProt P28702+P48443+P19793); assay: Transactivation of RXR in human HepG2 cells assessed as induction of apoE mRNA expression at 30 uM after 8 hrs by qRT-PCR analysis
Sequence of Retinoid X receptor (Homo sapiens) (P19793 whole entry, looked up, one chain of several): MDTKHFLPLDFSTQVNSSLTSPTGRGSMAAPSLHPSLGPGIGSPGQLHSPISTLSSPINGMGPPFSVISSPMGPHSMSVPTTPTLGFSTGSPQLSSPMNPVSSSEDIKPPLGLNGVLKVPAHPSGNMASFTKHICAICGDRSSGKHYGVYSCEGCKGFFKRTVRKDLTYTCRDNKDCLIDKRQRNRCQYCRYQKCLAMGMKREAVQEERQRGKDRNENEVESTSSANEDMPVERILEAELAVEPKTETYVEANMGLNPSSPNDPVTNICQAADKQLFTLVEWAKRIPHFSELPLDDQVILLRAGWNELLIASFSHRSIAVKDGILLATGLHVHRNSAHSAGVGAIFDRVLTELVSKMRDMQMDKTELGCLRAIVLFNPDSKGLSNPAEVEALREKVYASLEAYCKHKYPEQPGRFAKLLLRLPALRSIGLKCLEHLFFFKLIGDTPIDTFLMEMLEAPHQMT
Sequence of Retinoid X receptor (Homo sapiens) (P48443 whole entry, looked up, one chain of several): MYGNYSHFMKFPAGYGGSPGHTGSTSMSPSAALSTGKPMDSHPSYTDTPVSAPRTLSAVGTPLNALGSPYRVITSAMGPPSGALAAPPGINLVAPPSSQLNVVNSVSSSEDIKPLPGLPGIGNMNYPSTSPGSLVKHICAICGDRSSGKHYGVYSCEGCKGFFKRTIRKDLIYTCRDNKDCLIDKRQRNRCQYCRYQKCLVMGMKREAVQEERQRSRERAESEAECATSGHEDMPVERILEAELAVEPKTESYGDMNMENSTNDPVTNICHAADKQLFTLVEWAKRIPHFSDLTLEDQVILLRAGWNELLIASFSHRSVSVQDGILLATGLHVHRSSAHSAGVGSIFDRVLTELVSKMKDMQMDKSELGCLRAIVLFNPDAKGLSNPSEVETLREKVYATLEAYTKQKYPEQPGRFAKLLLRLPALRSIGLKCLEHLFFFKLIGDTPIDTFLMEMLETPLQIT
Method in brief: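 HepG2 cells were treated and ABCA1 or ApoE mRNA levels measured. Results are given as mean fold induction versus 0.1% DMSO vehicle ± SEM, n = 3. Significance was set at p < 0.05, 0.01 or 0.001.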

[3] = molecular target: T2, Retinoic acid receptor RXR-beta (Homo sapiens) (UniProt P28702); assay: Transactivation of human Gal4-fused RXRbeta LBD expressed in HEK293T cells after 12 to 14 hrs by dual-glo luciferase assay relative to bexarotene
T2 sequence (whole entry): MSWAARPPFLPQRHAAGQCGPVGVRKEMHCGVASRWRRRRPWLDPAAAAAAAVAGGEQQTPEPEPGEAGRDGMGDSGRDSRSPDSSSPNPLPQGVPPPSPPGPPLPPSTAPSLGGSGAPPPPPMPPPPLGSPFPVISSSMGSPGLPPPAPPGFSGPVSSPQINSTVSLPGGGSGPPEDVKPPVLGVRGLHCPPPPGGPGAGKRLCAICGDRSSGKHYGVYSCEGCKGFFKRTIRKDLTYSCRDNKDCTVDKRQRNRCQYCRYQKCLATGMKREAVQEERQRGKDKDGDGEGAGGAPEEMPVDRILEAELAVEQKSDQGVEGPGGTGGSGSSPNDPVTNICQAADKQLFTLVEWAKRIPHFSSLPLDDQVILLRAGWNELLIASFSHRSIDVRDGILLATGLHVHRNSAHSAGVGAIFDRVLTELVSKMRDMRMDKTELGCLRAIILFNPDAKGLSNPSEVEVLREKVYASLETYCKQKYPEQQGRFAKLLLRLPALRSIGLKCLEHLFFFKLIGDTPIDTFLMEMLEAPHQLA

[4] = molecular target: T2, Retinoic acid receptor RXR-beta (Homo sapiens); assay: Transactivation of human Gal4-fused RXRbeta LBD expressed in HEK293T cells at 30 uM after 12 to 14 hrs by dual-glo luciferase assay; method in brief: as §1
[5] = molecular target: T3, Peroxisome proliferator-activated receptor gamma (Homo sapiens) (UniProt P37231); assay: Transactivation of human Gal4-fused PPARgamma LBD expressed in HEK293T cells at 30 uM after 12 to 14 hrs by dual-glo luciferase assay; method in brief: as §1
T3 sequence (whole entry): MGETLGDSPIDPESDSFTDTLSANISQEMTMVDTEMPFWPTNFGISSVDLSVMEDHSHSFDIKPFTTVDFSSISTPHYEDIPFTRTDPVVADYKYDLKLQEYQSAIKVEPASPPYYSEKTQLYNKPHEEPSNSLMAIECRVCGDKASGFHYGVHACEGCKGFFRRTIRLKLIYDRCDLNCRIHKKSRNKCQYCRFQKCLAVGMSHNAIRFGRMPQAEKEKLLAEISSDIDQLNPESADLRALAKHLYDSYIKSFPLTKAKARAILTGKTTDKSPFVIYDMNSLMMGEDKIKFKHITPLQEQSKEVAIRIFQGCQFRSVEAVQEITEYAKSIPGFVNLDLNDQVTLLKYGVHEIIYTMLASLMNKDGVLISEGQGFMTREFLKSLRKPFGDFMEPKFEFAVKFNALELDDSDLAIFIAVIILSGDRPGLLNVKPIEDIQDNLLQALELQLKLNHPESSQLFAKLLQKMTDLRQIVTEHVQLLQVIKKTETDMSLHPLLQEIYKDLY

[6] = molecular target: T4, Vitamin D3 receptor (Homo sapiens) (UniProt P11473); assay: Transactivation of human Gal4-fused VDR LBD expressed in HEK293T cells at 30 uM after 12 to 14 hrs by dual-glo luciferase assay; method in brief: as §1
T4 sequence (whole entry): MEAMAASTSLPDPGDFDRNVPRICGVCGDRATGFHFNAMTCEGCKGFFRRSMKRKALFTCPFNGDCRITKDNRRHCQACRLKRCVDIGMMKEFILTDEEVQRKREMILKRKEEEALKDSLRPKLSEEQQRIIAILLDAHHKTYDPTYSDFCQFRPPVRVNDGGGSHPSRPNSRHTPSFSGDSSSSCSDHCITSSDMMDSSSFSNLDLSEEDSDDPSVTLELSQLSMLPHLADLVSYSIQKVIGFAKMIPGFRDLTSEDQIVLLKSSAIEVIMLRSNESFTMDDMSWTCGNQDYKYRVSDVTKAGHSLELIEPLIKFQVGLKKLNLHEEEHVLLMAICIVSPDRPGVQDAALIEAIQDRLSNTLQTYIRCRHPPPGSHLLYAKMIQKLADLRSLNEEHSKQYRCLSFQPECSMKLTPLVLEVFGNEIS

`CC1=C2[C@H](/C=C(\C)C(=O)O)CC[C@@H](C)[C@H]2CC1` [VALERENIC ACID] was tested, and the Activity [1] was “inactive”, the Activity [2] was “Active” and the fold change (FC) [3] was 69. The Activity [4] was “Active”, the Activity [5] was “inactive” and the Activity [6] was “inactive”.
